ChEMBL document CHEMBL5303300, “EUbOPEN Chemogenomics Library - Multiplex” (2023)
“And” between values parts separate entries of the source, which are not always exact repeats. Equal entries are not always repeated.

Tested on: Fibroblast
Assay: Multiplex assay against human fibroblast
Format: toxicity, cell-based
Settings: number of replicates 2
In short: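 Hoechst33342, BioTracker Green Microtubule Cytoskeleton Dye, MitoTracker Red and Annexin V Alexa Fluor 680 were added to live cells at seeding, and imaging on a CQ1 microscope at 37°C and 5% CO2 followed compound addition. Gating by CellPathfinder machine learning separated cells into Hoechst high-intensity objects or normal cells, then normal cells into healthy, pyknosed or fragmented nuclei, then pyknosed cells into mitotic or apoptotic. Per cents of healthy-nucleus cells are reported for the tubulin, mitochondrial-mass and membrane-permeability phenotypes.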

[1] = 12 h, 1 µM, compound concentration 1 uM
[2] = 12 h, 10 µM, compound concentration 10 uM
[3] = 24 h, 1 µM, compound concentration 1 uM
[4] = 24 h, 10 µM, compound concentration 10 uM
[5] = 48 h, 1 µM, compound concentration 1 uM
[6] = 48 h, 10 µM, compound concentration 10 uM

## CN1CCc2cc(Nc3ncc(C(F)(F)F)c(NCc4cc[nH]n4)n3)ccc2C1
[1]
  Population Apoptotic (%): 63% and 62%
  Population Fragmented Nuclei (%): 7% and 19%
  Population Healthy Nuclei (%): 63% and 58%
  Population Hoechst High Intensity Objects (%): 0%
  Population Membrane Permeable-Phenotype (%): 3% and 6%
  Population Mitochondria Different-Phenotype (%): 0% and 1%
  Population Mitotic Cells (%): 36% and 37%
  Population Normal (%): 100%
  Population Pyknosed Nuclei (%): 28% and 22%
  Population Tubulin-Different-Phenotype (%): 1% and 4%
  Total Cell Count: 133 and 168
[2]
  Population Apoptotic (%): 70% and 60%
  Population Fragmented Nuclei (%): 19% and 24%
  Population Healthy Nuclei (%): 60% and 63%
  Population Hoechst High Intensity Objects (%): 0%
  Population Membrane Permeable-Phenotype (%): 9% and 11%
  Population Mitochondria Different-Phenotype (%): 1%
  Population Mitotic Cells (%): 29% and 40%
  Population Normal (%): 100%
  Population Pyknosed Nuclei (%): 20% and 11%
  Population Tubulin-Different-Phenotype (%): 16% and 18%
  Total Cell Count: 180 and 262
[3]
  Population Apoptotic (%): 84% and 80%
  Population Fragmented Nuclei (%): 15%
  Population Healthy Nuclei (%): 40% and 50%
  Population Hoechst High Intensity Objects (%): 0%
  Population Membrane Permeable-Phenotype (%): 3% and 12%
  Population Mitochondria Different-Phenotype (%): 0%
  Population Mitotic Cells (%): 15% and 20%
  Population Normal (%): 100% and 99%
  Population Pyknosed Nuclei (%): 43% and 34%
  Population Tubulin-Different-Phenotype (%): 3%
  Total Cell Count: 133 and 161
[4]
  Population Apoptotic (%): 61% and 84%
  Population Fragmented Nuclei (%): 26% and 20%
  Population Healthy Nuclei (%): 56% and 61%
  Population Hoechst High Intensity Objects (%): 0%
  Population Membrane Permeable-Phenotype (%): 9% and 12%
  Population Mitochondria Different-Phenotype (%): 3% and 1%
  Population Mitotic Cells (%): 38% and 15%
  Population Normal (%): 100% and 99%
  Population Pyknosed Nuclei (%): 16% and 17%
  Population Tubulin-Different-Phenotype (%): 17% and 19%
  Total Cell Count: 185 and 253
[5]
  Population Apoptotic (%): 88% and 72%
  Population Fragmented Nuclei (%): 24% and 15%
  Population Healthy Nuclei (%): 40% and 67%
  Population Hoechst High Intensity Objects (%): 0%
  Population Membrane Permeable-Phenotype (%): 8% and 14%
  Population Mitochondria Different-Phenotype (%): 0%
  Population Mitotic Cells (%): 11% and 27%
  Population Normal (%): 100% and 99%
  Population Pyknosed Nuclei (%): 35% and 16%
  Population Tubulin-Different-Phenotype (%): 10% and 12%
  Total Cell Count: 122 and 133
[6]
  Population Apoptotic (%): 65% and 59%
  Population Fragmented Nuclei (%): 26% and 22%
  Population Healthy Nuclei (%): 51% and 57%
  Population Hoechst High Intensity Objects (%): 0%
  Population Membrane Permeable-Phenotype (%): 5% and 9%
  Population Mitochondria Different-Phenotype (%): 1% and 0%
  Population Mitotic Cells (%): 34% and 40%
  Population Normal (%): 100%
  Population Pyknosed Nuclei (%): 22% and 19%
  Population Tubulin-Different-Phenotype (%): 14% and 19%
  Total Cell Count: 184 and 251

## C=CC(=O)Nc1cccc(C)c1Nc1ncc2cc(-c3c(Cl)c(OC)cc(OC)c3Cl)ccc2n1
[1]
  Population Apoptotic (%): 30% and 35%
  Population Fragmented Nuclei (%): 11% and 9%
  Population Healthy Nuclei (%): 73% and 66%
  Population Hoechst High Intensity Objects (%): 0%
  Population Membrane Permeable-Phenotype (%): 4%
  Population Mitochondria Different-Phenotype (%): 0% and 1%
  Population Mitotic Cells (%): 69% and 64%
  Population Normal (%): 100% and 99%
  Population Pyknosed Nuclei (%): 14% and 23%
  Population Tubulin-Different-Phenotype (%): 12% and 9%
  Total Cell Count: 248 and 242
[2]
  Population Apoptotic (%): 60% and 47%
  Population Fragmented Nuclei (%): 35% and 15%
  Population Healthy Nuclei (%): 40% and 60%
  Population Membrane Permeable-Phenotype (%): 0% and 8%
  Population Mitochondria Different-Phenotype (%): 1% and 4%
  Population Mitotic Cells (%): 40% and 52%
  Population Normal (%): 71% and 100%
  Population Pyknosed Nuclei (%): 24% and 23%
  Population Tubulin-Different-Phenotype (%): 17% and 21%
  Total Cell Count: 202 and 201
[3]
  Population Apoptotic (%): 48% and 60%
  Population Fragmented Nuclei (%): 10% and 9%
  Population Healthy Nuclei (%): 71%
  Population Hoechst High Intensity Objects (%): 0%
  Population Membrane Permeable-Phenotype (%): 3% and 5%
  Population Mitochondria Different-Phenotype (%): 1%
  Population Mitotic Cells (%): 51% and 40%
  Population Normal (%): 99%
  Population Pyknosed Nuclei (%): 17% and 19%
  Population Tubulin-Different-Phenotype (%): 8% and 9%
  Total Cell Count: 245 and 232
[4]
  Population Apoptotic (%): 71% and 63%
  Population Fragmented Nuclei (%): 38% and 17%
  Population Healthy Nuclei (%): 41% and 63%
  Population Membrane Permeable-Phenotype (%): 0% and 1%
  Population Mitochondria Different-Phenotype (%): 0% and 9%
  Population Mitotic Cells (%): 28% and 36%
  Population Normal (%): 60% and 100%
  Population Pyknosed Nuclei (%): 20% and 19%
  Population Tubulin-Different-Phenotype (%): 7% and 20%
  Total Cell Count: 283 and 188
[5]
  Population Apoptotic (%): 61% and 67%
  Population Fragmented Nuclei (%): 12%
  Population Healthy Nuclei (%): 73%
  Population Hoechst High Intensity Objects (%): 0%
  Population Membrane Permeable-Phenotype (%): 3% and 5%
  Population Mitochondria Different-Phenotype (%): 1% and 0%
  Population Mitotic Cells (%): 38% and 32%
  Population Normal (%): 100%
  Population Pyknosed Nuclei (%): 13% and 14%
  Population Tubulin-Different-Phenotype (%): 6% and 14%
  Total Cell Count: 243 and 214
[6]
  Population Apoptotic (%): 83%
  Population Fragmented Nuclei (%): 40% and 15%
  Population Healthy Nuclei (%): 40% and 71%
  Population Membrane Permeable-Phenotype (%): 1% and 4%
  Population Mitochondria Different-Phenotype (%): 4%
  Population Mitotic Cells (%): 16%
  Population Normal (%): 52% and 100%
  Population Pyknosed Nuclei (%): 18% and 12%
  Population Tubulin-Different-Phenotype (%): 10% and 11%
  Total Cell Count: 309 and 189
